Source: ChEMBL document CHEMBL4602718, “Mechanism of Action of an EPAC1-Selective Competitive Partial Agonist” (J Med Chem, 2020)
pKd: −log10 of the molar value. Active and inactive are the calls of the source. The rule behind the calls is not given here.

Columns and labels:
[1] = biological target: T1, Rap guanine nucleotide exchange factor 3 (Homo sapiens) (UniProt O95398); assay: Binding affinity to GST-tagged human EPAC1 CNBD (149 to 318 residues)expressed in Escherichia coli BL21 (DE3) assessed as induction Intermolecular NOEs peaks in PBC and BBR residues by 15N-NOESY-HSQC NMR spectroscopy
T1 sequence (whole entry): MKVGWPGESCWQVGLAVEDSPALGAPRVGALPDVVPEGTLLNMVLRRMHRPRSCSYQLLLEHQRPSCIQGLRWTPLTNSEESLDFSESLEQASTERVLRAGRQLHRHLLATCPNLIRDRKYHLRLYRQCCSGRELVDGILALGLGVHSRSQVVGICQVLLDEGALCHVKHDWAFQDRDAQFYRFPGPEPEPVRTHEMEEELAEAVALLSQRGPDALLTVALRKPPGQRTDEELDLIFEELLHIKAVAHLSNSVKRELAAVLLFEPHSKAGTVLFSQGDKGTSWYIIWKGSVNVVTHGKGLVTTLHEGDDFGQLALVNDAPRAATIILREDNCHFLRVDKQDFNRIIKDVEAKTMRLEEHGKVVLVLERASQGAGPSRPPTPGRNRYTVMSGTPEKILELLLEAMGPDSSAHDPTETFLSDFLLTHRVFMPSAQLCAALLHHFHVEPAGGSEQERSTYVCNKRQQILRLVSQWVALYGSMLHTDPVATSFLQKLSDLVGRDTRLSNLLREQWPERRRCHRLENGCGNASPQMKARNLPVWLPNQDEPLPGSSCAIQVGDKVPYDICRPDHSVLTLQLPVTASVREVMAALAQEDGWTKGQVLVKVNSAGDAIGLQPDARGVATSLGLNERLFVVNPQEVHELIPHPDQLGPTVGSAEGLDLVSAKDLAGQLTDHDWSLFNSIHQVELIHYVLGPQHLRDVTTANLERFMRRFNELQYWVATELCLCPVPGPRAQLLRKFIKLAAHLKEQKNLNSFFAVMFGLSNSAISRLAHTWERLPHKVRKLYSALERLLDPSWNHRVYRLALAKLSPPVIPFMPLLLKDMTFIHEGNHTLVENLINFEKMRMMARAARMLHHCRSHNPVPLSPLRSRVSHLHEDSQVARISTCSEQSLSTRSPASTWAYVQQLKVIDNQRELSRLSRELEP

[2] = biological target: T1, Rap guanine nucleotide exchange factor 3 (Homo sapiens); assay: Binding affinity to GST-tagged human EPAC1 CNBD (149 to 318 residues)expressed in Escherichia coli BL21 (DE3) assessed as compound binding to phosphate binding cassette region incubated for 30 mins by CHESPA method
[3] = biological target: T1, Rap guanine nucleotide exchange factor 3 (Homo sapiens); assay: Binding affinity to GST-tagged human EPAC1 CNBD (149 to 318 residues) expressed in Escherichia coli BL21 (DE3) incubated for 30 mins by 1H,15N-HSQC NMR spectroscopy
[4] = biological target: T1, Rap guanine nucleotide exchange factor 3 (Homo sapiens); assay: Binding affinity to GST-tagged human EPAC1 CNBD (149 to 318 residues)expressed in Escherichia coli BL21 (DE3) assessed as binding to R279 Guanidinium residue by guanidinium HSQC NMR spectroscopy
Method in brief: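 Human EPAC1 residues 149–318, wild type and R279A mutant, expressed GST-tagged in E. coli BL21(DE3) in 15N or 15N/13C M9 medium. GST tag removed by thrombin; protein purified by glutathione and anion-exchange steps. Guanidinium HSQC spectra of apo or ligand-saturated protein recorded at 700 MHz and 306 K in 50 mM Tris, 50 mM NaCl, 1 mM DTT, pH 7.6. Ligand came from a DMSO-d6 stock, with matching DMSO-d6 added to apo and cAMP-bound controls.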

[5] = biological target: T1, Rap guanine nucleotide exchange factor 3 (Homo sapiens); assay: Binding affinity to GST-tagged human EPAC1 CNBD (149 to 318 residues)expressed in Escherichia coli BL21 (DE3) assessed as compound binding to cAMP-binding sites incubated for 30 mins by CHESPA method
[6] = biological target: T1, Rap guanine nucleotide exchange factor 3 (Homo sapiens); assay: Binding affinity to GST-tagged human EPAC1 CNBD (149 to 318 residues)expressed in Escherichia coli BL21 (DE3) by STD and guanidinium HSQC NMR analysis
[7] = biological target: T1, Rap guanine nucleotide exchange factor 3 (Homo sapiens); assay: Binding affinity to GST-tagged human EPAC1 CNBD (149 to 318 residues)expressed in Escherichia coli BL21 (DE3) assessed as induction of conformational changes in compound by NOESY NMR spectroscopy
[8] = biological target: T2, Rap guanine nucleotide exchange factor 3 (Homo sapiens, UniProt O95398); assay: Binding affinity to GST-tagged human EPAC1 CNBD (149 to 318 residues) expressed in Escherichia coli BL21 (DE3) incubated for 30 mins by 8-NBD-cAMP based competitive fluorescence assay
T2 sequence (O95398 whole entry): T1 sequence (whole entry)

[9] = biological target: Rap guanine nucleotide exchange factor 3 (Homo sapiens, UniProt O95398, L273W); assay: Binding affinity to GST-tagged human EPAC1 L273W mutant expressed in Escherichia coli BL21 (DE3) incubated for 30 mins by 8-NBD-cAMP based competitive fluorescence assay
Method in brief: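 Competitive displacement of 8-NBD-cAMP from the L273W mutant of the 149–318 construct, titrating ligand in Tris pH 7.6 buffer. […] Percent bound 8-NBD-cAMP was plotted against total ligand and fitted to a competitive-binding cubic solution to give Kd.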

[10] = biological target: T1, Rap guanine nucleotide exchange factor 3 (Homo sapiens); assay: Binding affinity to GST-tagged human EPAC1 CNBD (149 to 318 residues)expressed in Escherichia coli BL21 (DE3) assessed as compound binding to base binding region incubated for 30 mins by CHESPA method
[11] = biological target: T1, Rap guanine nucleotide exchange factor 3 (Homo sapiens); assay: Binding affinity to GST-tagged human EPAC1 CNBD (149 to 318 residues)expressed in Escherichia coli BL21 (DE3) assessed as induction of perturbation of allosteric network sites by CHESCA method

Chain of Rap guanine nucleotide exchange factor 3 (Homo sapiens, UniProt O95398, L273W) (O95398 whole entry L273W): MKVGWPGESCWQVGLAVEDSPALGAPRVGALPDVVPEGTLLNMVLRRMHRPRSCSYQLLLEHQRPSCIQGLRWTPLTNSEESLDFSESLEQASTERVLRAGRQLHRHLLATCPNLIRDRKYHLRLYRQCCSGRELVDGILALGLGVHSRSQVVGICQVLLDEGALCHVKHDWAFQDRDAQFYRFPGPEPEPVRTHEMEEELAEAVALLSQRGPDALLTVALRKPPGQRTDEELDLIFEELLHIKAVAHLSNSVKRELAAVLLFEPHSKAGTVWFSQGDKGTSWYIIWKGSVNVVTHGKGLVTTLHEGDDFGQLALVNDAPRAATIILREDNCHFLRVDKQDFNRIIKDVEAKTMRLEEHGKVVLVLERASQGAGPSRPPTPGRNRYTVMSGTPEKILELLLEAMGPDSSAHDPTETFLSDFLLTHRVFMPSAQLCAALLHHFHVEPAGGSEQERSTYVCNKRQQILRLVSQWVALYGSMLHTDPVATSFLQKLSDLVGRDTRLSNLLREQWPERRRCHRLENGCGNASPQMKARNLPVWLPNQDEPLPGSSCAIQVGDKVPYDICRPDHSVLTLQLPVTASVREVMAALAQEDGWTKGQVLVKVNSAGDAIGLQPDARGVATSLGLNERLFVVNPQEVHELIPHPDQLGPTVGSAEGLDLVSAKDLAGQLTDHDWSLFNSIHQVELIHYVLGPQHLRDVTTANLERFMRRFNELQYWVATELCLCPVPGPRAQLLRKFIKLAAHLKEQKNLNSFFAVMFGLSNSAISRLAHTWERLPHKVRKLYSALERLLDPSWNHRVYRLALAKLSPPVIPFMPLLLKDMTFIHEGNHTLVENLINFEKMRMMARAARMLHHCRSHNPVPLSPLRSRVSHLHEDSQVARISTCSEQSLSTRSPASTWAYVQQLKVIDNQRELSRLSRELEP

## COc1ccc(S(=O)(=O)NC(=O)COc2ccc3ccccc3c2)cc1OC
[1]
  Activity: Active

## COc1ccc(S(=O)(=O)NC(=O)COc2ccc3ccccc3c2)c(OC)c1
[1]
  Activity: Active

## COc1ccc(OC)c(S(=O)(=O)NC(=O)COc2ccc3ccccc3c2)c1
[1]
  Activity: Active

## Cc1ccc(S(=O)(=O)NC(=O)COc2ccc3ccccc3c2)c(C)c1
[1]
  Activity: Active
[2]
  Activity: Active
[3]
  Activity: Active
[4]
  Activity: Active
[5]
  Activity: Active
[6]
  Activity: Active
[7]
  Activity: Active
[8]
  pKd: 5.18
[9]
  pKd: 5.31
[10]
  Activity: Active
[11]
  Activity: Active

## Nc1ncnc2c1ncn2[C@@H]1O[C@@H]2CO[P@@](O)(=S)O[C@H]2[C@H]1O
[4]
  Activity: Active
